Experimental data as given in ChEMBL document CHEMBL1156669, “Aldehyde dehydrogenase inhibitors: alpha,beta-acetylenic N-substituted aminothiolesters are reversible growth inhibitors of normal epithelial but irreversible apoptogens for cancer epithelial cells from human prostate in culture” (Eur J Med Chem, 2008).

How the values were obtained:
[1] = system: DU-145; assay: Growth inhibition of human DU145 cells administered after 3 days; format: functional, cell-based; details: DU-145, 72 h
Method in brief: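 DU145 in RPMI 1640 with 10% FCS; 1 × 10⁵ cells per well in 24-well plates, compound added 4 h after seeding. After 3 days the adherent sheet was washed twice with PBS and harvested in 0.14 M NaOH, and protein content measured. IC50 is the mean of three experiments.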

[2] = Growth inhibition of HPEN cells administered after 3 days; format: cell-based; details: Homo sapiens, 72 h
Method in brief: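 HPENC in PrEGM with supplement and 10% FCS; 1 × 10⁵ cells per well in 24-well plates, compound added 4 h after seeding once adhered. After 3 days, growth read as protein content. IC50 is the mean of three experiments.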

[3] = system: BaF3; assay: Induction of apoptosis in mouse BAF3 cells overexpressing bcl2; format: functional, cell-based
[4] = molecular target: Aldehyde dehydrogenase 1 (Saccharomyces cerevisiae); assay: Inhibition of ALDH1

SMILES | IC50 [1] | other results
CN(C)C(=S)C#CC(C)(C)N1CCOCC1 | 100 µM | 
CSC(=O)C#CC(C)(C)N1Cc2ccccc2C1 | 6.2 µM | 
CSC(=O)C#CC(C)(C)N(C)Cc1ccccc1 | 1.4 µM | IC50 [2]: 1.9 µM
CSC(=O)C#CC(C)(C)N1CCCC1 | 6.7 µM | 
CSC(=O)C#CC(C)(C)N(C)CCc1ccccc1 | 6 µM | 
CSC(=O)C#CC(C)(C)N1CCCCC1 | 22 µM | 
CSC(=O)C#CC(C)(C)N1CCSCC1 | 54 µM | 
CSC(=O)C#CC(C)(C)N |  | IC50 [3]: 4 µM; Ki [4]: 280 µM
